Experiments:
[1] = tested on: Vesicular stomatitis Indiana virus; assay: Antiviral activity against clinical isolate Vesicular stomatitis Indiana virus infected in african green monkey Vero 76 cells assessed as reduction of virus-induced plaque formation after 2 days using crystal violet staining; assay type: functional, organism-based; conditions: 48 h
[2] = Cytotoxicity against MDBK cells after 48 to 96 hrs by MTT assay; assay type: cell-based, Bos taurus; conditions: cattle
Method in brief: (§1)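 MDBK seeded at 6×10^5 and BHK at 1×10^6 cells/mL in MEM-Earle's with L-glutamine, 1 mM pyruvate, kanamycin, plus 10% horse serum (MDBK) or 10% FBS (BHK). Cells were grown at 37 °C, 5% CO2 with serial compound dilutions (DMSO stocks diluted in medium). Viability by MTT after 48–96 h. CC50 was taken by linear regression versus untreated controls; three independent determinations.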

[3] = Cytotoxicity against human MT4 cells after 96 hrs by MTT assay; assay type: cell-based
Method in brief: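 Exponentially growing MT-4 cells seeded at 1×10^5 cells/mL in RPMI-1640 with 10% FBS, penicillin and streptomycin. Incubated with serial compound dilutions at 37 °C, 5% CO2 for 96 h; viability by MTT. CC50 by linear regression relative to untreated controls; mean of three independent determinations.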

Poliovirus 1 = assay: Antiviral activity against Human poliovirus 1 strain Sabin Chat infected in african green monkey Vero 76 cells assessed as virus-induced reduction of plaque formation after 2 days using crystal violet staining; assay type: functional, cell-based; conditions: Enterovirus C, 48 h
Yellow fever virus = assay: Antiviral activity against Yellow fever virus 17D Stamaril Pasteur J07B01 infected in hamster BHK21 cells assessed as inhibition of virus-induced cytopathogenicity after 3 to 4 days by MTT assay; assay type: functional, cell-based; conditions: Stamaril Pasteur J07B01, BHK-21
Method in brief: (§2)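 Host cells were seeded in 96-well plates at 3×10^4 cells/well (MDBK) or 5×10^4 cells/well (BHK-21) and grown to confluent monolayers overnight. They were infected at m.o.i. 0.01 in maintenance MEM with 0.5% inactivated FBS. Serial compound dilutions were added after 1 h. Viability was read by MTT after 3–4 days at 37 °C. EC50 was taken by linear regression against untreated controls. Mean of three determinations.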

[4] = Antiviral activity against Bovine viral diarrhea virus 1-NADL infected in MDBK cells assessed as inhibition of virus-induced cytopathogenicity after 3 to 4 days by MTT assay; assay type: functional, cell-based; conditions: Bovine viral diarrhea virus isolates and strains; method in brief: as §2
Reovirus sp. = assay: Antiviral activity against Reovirus type-1 3651 infected in hamster BHK21 cells assessed as inhibition of virus-induced cytopathogenicity after 3 to 4 days by MTT assay; assay type: functional, organism-based; conditions: Reovirus sp., 3651, BHK-21; method in brief: as §2
Human alphaherpesvirus 1 = assay: Antiviral activity against Human herpesvirus 1 strain KOS infected in african green monkey Vero 76 cells assessed as reduction of virus-induced plaque formation after 3 days using crystal violet staining; assay type: functional, organism-based; conditions: Human alphaherpesvirus 1, KOS, 72 h
[5] = Cytotoxicity against african green monkey Vero 76 cells after 48 to 96 hrs by crystal violet staining; assay type: cell-based; conditions: chlorocebus sabaeus
Method in brief: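 Vero-76 cells were seeded at 4×10^5 cells/mL in D-MEM with L-glutamine, kanamycin and 10% FBS, then exposed to serial compound dilutions at 37 °C, 5% CO2 for 48–96 h. Viability was read by crystal violet staining. 50% cytotoxic concentration by linear regression relative to untreated controls; mean of three independent determinations.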

Coxsackievirus B5 = assay: Antiviral activity against Human coxsackievirus B5 Ohio-1 infected in african green monkey Vero 76 cells assessed as reduction of virus-induced plaque formation after 3 days using crystal violet staining; assay type: functional, organism-based; conditions: Enterovirus B, Ohio-1, Vero, 72 h
[6] = tested on: Human immunodeficiency virus 1; assay: Antiviral activity against HIV1 3B infected in human MT4 cells assessed as inhibition of virus-induced cytopathogenicity after 4 days by MTT assay; assay type: functional, organism-based; conditions: Human immunodeficiency virus 1, 3B, MT4, 96 h
Method in brief: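 MT-4 cells (1×10^4 per well) were infected with HIV-1 IIIB at 100 CCID50, m.o.i. 0.01, together with serial compound dilutions. Viability was read by MTT after 4 days at 37 °C. EC50 was taken by linear regression versus untreated controls. Mean of three determinations.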

[7] = Antiviral activity against Vaccinia virus Lister Elstree infected in african green monkey Vero 76 cells assessed as reduction of virus-induced plaque formation after 3 days using crystal violet staining; assay type: functional, cell-based; conditions: 72 h
Human orthopneumovirus = assay: Antiviral activity against Human respiratory syncytial virus A2 infected in african green monkey Vero 76 cells assessed as reduction of virus-induced plaque formation after 5 days using crystal violet staining; assay type: functional, organism-based; conditions: 120 h
[8] = Cytotoxicity against BHK21 cells after 48 to 96 hrs by MTT assay; assay type: cell-based, Mesocricetus auratus, BHK-21; conditions: hamster; method in brief: as §1

Structure (SMILES) | EC50 [1] [µM] | CC50 [2] [µM] | CC50 at 96 h [3] [µM] | EC50 (Poliovirus 1) [µM] | EC50 (Yellow fever virus) [µM] | EC50 [4] [µM] | EC50 (Reovirus sp.) [µM] | EC50 (Human alphaherpesvirus 1) [µM] | CC50 [5] [µM] | EC50 (Coxsackievirus B5) [µM] | EC50 [6] [µM] | EC50 [7] [µM] | EC50 (Human orthopneumovirus) [µM] | CC50 [8] [µM]
Clc1c2ncccc2cc2nc(-c3ccccc3)[nH]c12 | > 100 | 65 | 29 | 53 | > 35 | 4 | 10 | > 100 | > 100 | 36 | > 29 | > 100 | > 100 | 35
Oc1ccnc2c(Cl)c3[nH]c(-c4ccccc4)nc3cc12 | > 100 | > 100 | > 100 | > 100 | > 75 | > 100 | > 75 | > 100 | > 100 | > 100 | > 100 | > 100 | > 100 | 75
Clc1c2ncccc2cc2nc(-c3ccccc3)c(-c3ccccc3)nc12 | > 100 | > 100 | > 100 | > 100 | > 100 | > 100 | > 100 | > 100 | > 100 | > 100 | > 100 | > 100 | > 100 | > 100
O=[N+]([O-])c1c2cccnc2c(Cl)c2[nH]nnc12 | > 100 | > 100 | > 100 | > 100 | > 100 | 23 | > 100 | > 100 | > 100 | > 100 | > 100 | > 100 | > 100 | > 100
Clc1c2ncccc2cc2nc(C3CCCCC3)[nH]c12 | ≥ 100 | 73 | 57 | 80 | > 26 | 19 | > 26 | > 100 | > 100 | 43 | > 57 | ≥ 100 | > 100 | 26
Oc1ccnc2c(Cl)c3nccnc3cc12 | > 90 | 63 | 42 | > 90 | > 85 | > 63 | > 85 | 90 | 90 | > 90 | > 42 | > 90 | > 90 | 85
Clc1c2ncccc2cc2ncc(-c3ccccc3)nc12 | > 100 | > 100 | > 100 | > 100 | > 100 | 18 | > 100 | > 100 | > 100 | > 100 | > 100 | > 100 | > 100 | > 100
O=C(CCl)Cn1nnc2cc3cccnc3c(Cl)c21 | > 100 | 21 | 23 | > 100 | > 65 | > 21 | > 65 | > 100 | > 100 | > 100 | > 23 | > 100 | > 100 | 65
N#CCn1nnc2c(Cl)c3ncccc3cc21 | > 100 | > 100 | 62 | > 100 | > 100 | 23 | > 100 | 51 | > 100 | > 100 | > 62 | > 100 | > 100 | > 100
Clc1c2ncccc2cc2nn[nH]c12 | > 100 | > 100 | > 100 | > 100 | > 100 | > 100 | > 100 | > 100 | > 100 | > 100 | > 100 | > 100 | > 100 | > 100
O=C(CCl)Cn1nnc2c(Cl)c3ncccc3cc21 | > 100 | 53 | 21 | > 100 | > 85 | > 53 | > 85 | > 100 | > 100 | > 100 | > 21 | > 100 | > 100 | 85
Oc1ccnc2c(Cl)c3[nH]nnc3cc12 | > 100 | > 100 | > 100 | > 100 | > 100 | > 100 | ≥ 100 | > 100 | > 100 | > 100 | > 100 | > 100 | > 100 | > 100
O=c1[nH]c2cc3c(O)ccnc3c(Cl)c2nc1-c1ccccc1 | > 100 | > 100 | > 100 | > 100 | > 100 | 100 | > 100 | ≥ 100 | ≥ 100 | > 100 | > 100 | > 100 | > 100 | > 100

Source: ChEMBL document CHEMBL1938334, “Quinoline tricyclic derivatives. Design, synthesis and evaluation of the antiviral activity of three new classes of RNA-dependent RNA polymerase inhibitors” (Bioorg Med Chem, 2011)
